The values that follow come from the RNAGym collection of RNA variant scans (doi:10.1126/science.aae0568).

Fewer inactive variants are shown than the library holds. A value given as a limit tells only on which side of the number the result lay.

Sequences and labels used below:
B1: tRNA (parent)
chain: GUUCCGUUGGCGUAAUGGUAACGCGUCUCCCUCCUAAGGAGAAGACUGCGGGUUCGAGUCCCGUACGGAACG

In this data set the parent is B1. Nature of the data set: yeast fitness relative to wild type (ratio to wild type); higher = fitter; tRNA-Arg(CCU), competitive growth, 37 C, YPD. In outline: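 Variants of the tRNA-Arg(CCU) gene, chemically synthesised with a 3% per-site mutation rate at 69 sites, were placed at the native genomic locus in Saccharomyces cerevisiae. The pooled strains were competed in YPD at 37°C for 24 hours in six parallel replicates. Gene amplicons from the start population and from each end population were read by 100-nucleotide paired-end sequencing. Darwinian fitness relative to wild type came from changes in genotype frequencies; genotypes needed ≥ 100 starting reads, and estimates < 0.5 were set to 0.5.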
As for U3C C31U A65C, the yeast fitness is 0.791. For U3C G12A A21G C46G G50A, the yeast fitness is no more than 0.5. The same measure for U3C C24U C46U C62U: no more than 0.5. For the variant U3C C29G C30G C49A G56C C61U, the yeast fitness worked out at 0.789. With U3C G18C C30U A36U C55A, the yeast fitness is no more than 0.5. On to U3C C49G A65U, for which the yeast fitness was found to be 0.658. In the case of U3C C30A C31U, the yeast fitness was 0.747. To U3C C27U C62U belongs 0.617; to U3C C55U, 0.687; to U3C C55A, 0.687. As to U3C G23C C30A A36G G38C, the yeast fitness is no more than 0.5.

U3C C30U G44A: the yeast fitness stood at 0.566. Take U3C G68U: the yeast fitness is 0.857. As to U3C C55A C60A, the yeast fitness is no more than 0.5. Take U3C G10C C55G: the yeast fitness is no more than 0.5. The same measure for U3C G51C: 0.521. For the variant U3C U7G G38C, the yeast fitness is no more than 0.5. The same measure for U3C C27U A42G G67A: no more than 0.5. On to U3C G12A A37C A45U G48C G50A, for which the yeast fitness is no more than 0.5.

Turning to U3C U7A C29A G58A C61G A70U, the yeast fitness was 0.531. Turning to U3C G44C C46A, the yeast fitness turned out to be 0.672. The same measure for U3C U8A U19A: 0.63. To U3C G9C C11U U19C C30G A43C belongs no more than 0.5. To U3C G48C C66U belongs 0.761; to U3C G23C C66U, no more than 0.5; to U3C G12A C30U C46G, no more than 0.5. With U3C C46G A69C, the yeast fitness was found to be 0.625. To U3C G50A A57G belongs 0.632.

Take U3C G17A U54C: the yeast fitness was no more than 0.5.

As for U3C C27G C33A C66G G67C, the yeast fitness is no more than 0.5.

On to U3C U8G U32A C33G A43U C61U C62U, for which the yeast fitness is no more than 0.5. To U3C C34A G44A G52A C55U belongs 0.562; to U3C C46A G50A, 0.731; to U3C G9A U28G, 0.59. U3C C49G: the yeast fitness was found to be 0.943.

As for U3C C29U G58C, the yeast fitness came out at 0.58. In the case of U3C G56A, the yeast fitness worked out at 1.03. The same measure for U3C G38A G48A: 0.595; for U3C G6C A14U G25A G38A U47A: no more than 0.5.

For U3C G18A, the yeast fitness worked out at 0.916. Regarding U3C C30A U35C G39A A42C A43G C46U A65C, the yeast fitness was no more than 0.5. Take U3C C30G A42C: the yeast fitness is no more than 0.5.

In the case of U3C G12A A45U C66G, the yeast fitness amounted to 0.685. Consider U3C G39A, for which the yeast fitness stood at 0.898. The same measure for U3C G6A G18C C30U C31U A65U: no more than 0.5; for U3C C24U G56A: 0.757; for U3C C62U A69C: 0.756.

U3C G39A A57U C62G: the yeast fitness was no more than 0.5. In the case of U3C G25A U59A, the yeast fitness was 0.642. U3C U8G U32A C33G: the yeast fitness is no more than 0.5. U3C G6C G38C C46A: the yeast fitness is no more than 0.5. The same measure for U3C G38A: 1.05. As to U3C G38C, the yeast fitness came out at 0.813. The same measure for U3C C46A G48A: 0.877; for U3C C49G G63C: 0.617; for U3C G12A A14U U54A A57U: no more than 0.5. On to U3C C30G A43C, for which the yeast fitness amounted to 0.548.

Turning to U3C C24U A36C G63A, the yeast fitness is no more than 0.5. The same measure for U3C C55U G58A: 0.508; for U3C G67A: 0.871; for U3C G6C A14U G25A G38A U47A C60G: 0.558. Turning to U3C G6A G18C C30U C31U G48A C55G A65U, the yeast fitness is no more than 0.5.

As to U3C G9A G48C, the yeast fitness is 0.784. As for U3C C33G A69C, the yeast fitness came out at 0.621. The same measure for U3C U7C U8A A15U G50A U53A: no more than 0.5.

Turning to U3C G18C C31G C34G, the yeast fitness was no more than 0.5. The same measure for U3C U8A G25A A45G: 0.578. U3C C30U A42G G58C: the yeast fitness is no more than 0.5. Regarding U3C U7A A42C C49U C55U, the yeast fitness is no more than 0.5. To U3C G52A G68A belongs no more than 0.5; to U3C G18C C31G C61A, 0.535; to U3C C34U G41C C49U G58A U64A, no more than 0.5. For the variant U3C C31U C49G, the yeast fitness was 0.755. For U3C G9A A21G A40G G56A U64C, the yeast fitness is no more than 0.5. In the case of U3C G10A C22A C24G, the yeast fitness is no more than 0.5. For the variant U3C C31U C34U U35A U53A G58A G68A, the yeast fitness was no more than 0.5. The same measure for U3C G10A C46U U47A U54C: no more than 0.5; for U3C C27U C31U: 0.787. Turning to U3C G52A, the yeast fitness stood at 0.743. Consider U3C G12A A45U C55U, for which the yeast fitness was no more than 0.5.

On to U3C G25A C29U, for which the yeast fitness was 0.681. As for U3C G51A A69C, the yeast fitness was 0.602. The same measure for U3C G18A C31G: no more than 0.5; for U3C U8G A20G C24G: no more than 0.5. The same measure for U3C C31U A45U: 0.718; for U3C G10A G52A U54C G56A G58A: no more than 0.5; for U3C G12A G44C: 0.546. Consider U3C C24U A40G C46A, for which the yeast fitness is 0.702. The same measure for U3C U7A: 0.772. The same measure for U3C C31U G58C: 0.712; for U3C C55U C61A: no more than 0.5; for U3C G12A C33G A42C A65G: no more than 0.5.

U3C G58C: the yeast fitness turned out to be 0.97. With U3C C62A, the yeast fitness worked out at 0.865. Turning to U3C C29U C33A A40C, the yeast fitness was no more than 0.5. In the case of U3C G10C C33U A40C, the yeast fitness was no more than 0.5. Regarding U3C C31U G39A G44A C61U, the yeast fitness was no more than 0.5. Consider U3C C29U C30G G39C C60A, for which the yeast fitness was no more than 0.5.

Consider U3C C31G C34U G38A, for which the yeast fitness is no more than 0.5. To U3C U8C C27G C33A belongs no more than 0.5; to U3C G25A A37U, 0.574. For U3C G25A A45G, the yeast fitness worked out at 0.59. The same measure for U3C C30G U64A A70C: no more than 0.5; for U3C G56A C60A: 0.568.

With U3C G10A G23A C62G G67A, the yeast fitness was no more than 0.5.

U3C U8A A15C C31G C49U A57U G67C: the yeast fitness is no more than 0.5. As to U3C G12A U13C A37C A45U G48C, the yeast fitness was no more than 0.5. The same measure for U3C G10C A20C G56C: 0.577; for U3C G58A G68C: 0.59; for U3C G23A U28G: no more than 0.5. On to U3C G12A G25A, for which the yeast fitness was 0.992. To U3C G48C C55A belongs 0.541; to U3C C31A A42G A43G G68C, no more than 0.5. The same measure for U3C G51C A57G: no more than 0.5. To U3C U7A G44C C61U C62U G63C C66U A69G belongs no more than 0.5; to U3C G17A C30G C61G, no more than 0.5; to U3C C33A C61G, 0.731. Take U3C U7A C27A: the yeast fitness is no more than 0.5. The same measure for U3C C33U: 0.803. Regarding U3C C27U U35C, the yeast fitness turned out to be 0.626. The same measure for U3C C31U G50A G58C C66U: no more than 0.5; for U3C G58C G67C: 0.701; for U3C G58A C61U A70G: 0.777. To U3C C27U G48A C55A G63A belongs no more than 0.5; to U3C G18A U53A U54G, 0.544; to U3C C30A, 1.06.

Turning to U3C U7C G41A A42C G50C A70G, the yeast fitness was no more than 0.5. To U3C C27G C49A belongs no more than 0.5. The same measure for U3C C24U C29G C49U: 0.618; for U3C G50A A65U: 0.652; for U3C C31U C46A: 0.79. To U3C G6C U7G C24G C27A U28A G41A belongs 0.618; to U3C C27A C62U, 0.526; to U3C C27G C30U G67A, 0.554. U3C C31U C62U: the yeast fitness is 0.804.

For the variant U3C G25C G48A, the yeast fitness worked out at 0.598. On to U3C G6A U16C G17A, for which the yeast fitness was no more than 0.5. For U3C G9A A57C, the yeast fitness worked out at 0.584. For the variant U3C C34G C49A G50A, the yeast fitness was no more than 0.5.

U3C G6A U54C C61G: the yeast fitness is no more than 0.5. The same measure for U3C G17C: 0.78.

U3C C31G U32C G38C C46G G48C: the yeast fitness was no more than 0.5.

Take U3C C55G U64A: the yeast fitness was found to be 0.563. As to U3C C31U U54A, the yeast fitness is 0.583. The same measure for U3C C61U U64C: 0.72.

As to U3C G9A C34G A42G C49G C62U A69C, the yeast fitness was no more than 0.5.

As for U3C C30U A37G C61A, the yeast fitness was no more than 0.5. For the variant U3C C31U G68C, the yeast fitness amounted to 0.664. Consider U3C G10C C34U, for which the yeast fitness stood at 0.586. To U3C C46A A70C belongs 1.12; to U3C C27U C46G, 0.789; to U3C G63A, 0.909. As to U3C G63C, the yeast fitness worked out at 0.747. The same measure for U3C U8A C66A: 0.529; for U3C C27U C46A G50A C62U: 0.595. The same measure for U3C G56A A69C: 0.802. U3C C27U: the yeast fitness worked out at 0.941. The same measure for U3C G6C C46A: 0.645; for U3C G6A C29G G58A: no more than 0.5. The same measure for U3C G6A G23C C49G U53G A57G: no more than 0.5; for U3C C30U C55U G58A: no more than 0.5. For U3C G23C, the yeast fitness came to 0.695.

For U3C C29G C33A, the yeast fitness is no more than 0.5. The same measure for U3C G18A C31A G56C A69C: no more than 0.5; for U3C C30A C31G C49A C60U G67A: no more than 0.5; for U3C C34G A57C: 0.715.

On to U3C G12A, for which the yeast fitness is 0.963.
